Experimental data taken from ChEMBL document CHEMBL1133742, “17beta-O-Aminoalkyloximes of 5beta-androstane-3beta,14beta-diol with digitalis-like activity: synthesis, cardiotonic activity, structure-activity relationships, and molecular modeling of the Na(+),K(+)-ATPase receptor” (J Med Chem, 2000).

Columns and labels:
Cavia porcellus [1] = experiment: Compound dose producing 80% of increase in dP/dt in anesthetized guinea pig during slow intravenous infusion of 51.2 uM solution.; type: functional
In short: (§1)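 Anesthetized guinea pig; jugular vein cannula, trachea intubated, spontaneous respiration. After stabilization, compound in physiological solution with 1% DMSO (final) infused at 0.16 mL/min until death or up to 90 min. Infused concentration chosen from the paced guinea pig atria EC50. Read-out is +dP/dt. Doses for the maximal inotropic increase and for death were determined; ED80 (80% increase over basal) came from dose-response curves. Means ± SEM.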

Cavia porcellus [2] = experiment: Compound dose causing lethality in anesthetized guinea pig during slow intravenous infusion of 51.2 uM solution.; type: toxicity, organism-based; conditions: in vivo
In short: (§2)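 Anesthetized guinea pigs with jugular vein cannula and tracheal intubation (spontaneous respiration); +dP/dt recorded. Compound dissolved in DMSO, diluted with physiological solution to 1% DMSO final, infused IV at 0.16 mL/min until death or up to 90 min. Starting infusate concentration was based on the atrial EC50. Doses for maximal inotropic effect and for death determined; ED80 taken from dose–response curves. Means ± SEM where possible.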

Cavia porcellus [3] = species on record: Cavia porcellus; experiment: Concentration producing 50% of the maximal increase in the force of contraction in isolated guinea pig left atrium; type: functional; conditions: Cardiac atrium
In short: (§3)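 Isolated guinea pig atria in solution bubbled with 95% O2/5% CO2, field-stimulated by platinum electrodes at 1 Hz (1 ms square pulses, twice threshold voltage). After 60 min equilibration, cumulative concentrations added, each held until maximal response or arrhythmia.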

Cavia porcellus [4] = experiment: Compound dose producing maximum inotropic effect in anesthetized guinea pig during slow intravenous infusion of 51.2 uM solution.; type: functional; in short: as §1
Cavia porcellus [5] = experiment: Compound dose producing maximum increase in dP/dt, in anesthetized guinea pig during slow intravenous infusion of 51.2 uM solution.; type: functional; in short: as §1
[6] = In vitro maximum inotropic effect on contractile force of an electrically driven guinea pig left atrium.; type: functional, Cavia porcellus, Cardiac atrium; in short: as §3
[7] = Percent increase in force of contraction in vitro determined using electrically driven guinea pig left atrium.; type: functional; conditions: Cavia porcellus, Cardiac atrium; in short: as §3
Cavia porcellus [8] = experiment: Compound dose producing maximum increase in dP/dt, in anesthetized guinea pig during slow intravenous infusion of 220 uM solution.; type: functional; in short: as §2
Cavia porcellus [9] = experiment: Compound dose producing 80% of increase in dP/dt in anesthetized guinea pig during slow intravenous infusion of 220 uM solution.; type: functional; in short: as §2
Cavia porcellus [10] = experiment: Compound dose causing lethality in anesthetized guinea pig during slow intravenous infusion of 220 uM solution.; type: toxicity, organism-based; conditions: in vivo; in short: as §2
[11] = molecular target: Sodium/potassium-transporting ATPase; experiment: In vitro inhibitory concentration against dog kidney Na+/K+ ATPase; type: protein-complex assay, Canis lupus familiaris
In short: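 Na+,K+-ATPase isolated and purified from dog kidney. Inhibition measured as percent hydrolysis of 32P-ATP with versus without compound. […] Single-concentration entries report percent inhibition at the stated concentration. Compounds tested within 1–4 h of dissolution.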

Cavia porcellus [12] = experiment: Compound dose producing maximum inotropic effect in anesthetized guinea pig during slow intravenous infusion of 220 uM solution.; type: functional; in short: as §2
Cavia porcellus [13] = experiment: Compound dose producing maximum inotropic effect in anesthetized guinea pig during slow intravenous infusion of 12.8 uM solution.; type: functional; in short: as §2
Cavia porcellus [14] = experiment: Compound dose producing maximum increase in dP/dt, in anesthetized guinea pig during slow intravenous infusion of 12.8 uM solution.; type: functional; in short: as §2
Cavia porcellus [15] = experiment: Compound dose producing 80% of increase in dP/dt in anesthetized guinea pig during slow intravenous infusion of 12.8 uM solution.; type: functional; in short: as §2
Cavia porcellus [16] = experiment: Compound dose causing lethality in anesthetized guinea pig during slow intravenous infusion of 12.8 uM solution.; type: toxicity, organism-based; conditions: in vivo; in short: as §2
Cavia porcellus [17] = experiment: Compound dose causing lethality in anesthetized guinea pig during slow intravenous infusion of 1000 uM solution.; type: toxicity, organism-based; conditions: in vivo; in short: as §2
Cavia porcellus [18] = experiment: Compound dose producing 80% of increase in dP/dt in anesthetized guinea pig during slow intravenous infusion of 1000 uM solution.; type: functional; in short: as §2
Cavia porcellus [19] = experiment: Compound dose producing maximum increase in dP/dt, in anesthetized guinea pig during slow intravenous infusion of 1000 uM solution.; type: functional; in short: as §2
Cavia porcellus [20] = experiment: Compound dose producing maximum inotropic effect in anesthetized guinea pig during slow intravenous infusion of 1000 uM solution.; type: functional; in short: as §2
Cavia porcellus [21] = experiment: Compound dose producing maximum increase in dP/dt, in anesthetized guinea pig during slow intravenous infusion of 375 uM solution.; type: functional; in short: as §2
Cavia porcellus [22] = experiment: Compound dose producing 80% of increase in dP/dt in anesthetized guinea pig during slow intravenous infusion of 375 uM solution.; type: functional; in short: as §2
Cavia porcellus [23] = experiment: Compound dose producing maximum inotropic effect in anesthetized guinea pig during slow intravenous infusion of 375 uM solution.; type: functional; in short: as §2
Cavia porcellus [24] = experiment: Compound dose causing lethality in anesthetized guinea pig during slow intravenous infusion of 375 uM solution.; type: toxicity, organism-based; conditions: in vivo; in short: as §2
Cavia porcellus [25] = experiment: Compound dose causing lethality in anesthetized guinea pig during slow intravenous infusion of 41.4 uM solution.; type: toxicity, organism-based; conditions: in vivo; in short: as §2
Cavia porcellus [26] = experiment: Compound dose producing maximum inotropic effect in anesthetized guinea pig during slow intravenous infusion of 41.4 uM solution.; type: functional; in short: as §2
Cavia porcellus [27] = experiment: Compound dose producing 80% of increase in dP/dt in anesthetized guinea pig during slow intravenous infusion of 41.4 uM solution.; type: functional; in short: as §2
Cavia porcellus [28] = experiment: Compound dose producing maximum increase in dP/dt, in anesthetized guinea pig during slow intravenous infusion of 41.4 uM solution.; type: functional; in short: as §2
Cavia porcellus [29] = experiment: Compound dose causing lethality in anesthetized guinea pig during slow intravenous infusion of 11.0 uM solution.; type: toxicity, organism-based; conditions: in vivo; in short: as §2
Cavia porcellus [30] = experiment: Compound dose producing 80% of increase in dP/dt in anesthetized guinea pig during slow intravenous infusion of 11.0 uM solution.; type: functional; in short: as §2
Cavia porcellus [31] = experiment: Compound dose producing maximum increase in dP/dt, in anesthetized guinea pig during slow intravenous infusion of 11.0 uM solution.; type: functional; in short: as §2
Cavia porcellus [32] = experiment: Compound dose producing maximum inotropic effect in anesthetized guinea pig during slow intravenous infusion of 11.0 uM solution.; type: functional; in short: as §2

C[C@H]1O[C@@H](O[C@H]2[C@@H](O)C[C@H](O[C@H]3[C@@H](O)C[C@H](O[C@H]4CC[C@@]5(C)[C@H](CC[C@@H]6[C@@H]5C[C@@H](O)[C@]5(C)[C@@H](C7=CC(=O)OC7)CC[C@]65O)C4)O[C@@H]3C)O[C@@H]2C)C[C@H](O)[C@@H]1O [DIGOXIN]
ED80 (Cavia porcellus [1]): 0.205 µM/kg | LD (Cavia porcellus [2]): 1.25 µM/kg | EC50 (Cavia porcellus [3]): 380 nM | dose to obtain Emax (Cavia porcellus [4]): 0.576 µM/kg | Emax (Cavia porcellus [5]): 167% | Concentration giving maximal inotropic effect [6]: 1 µM | Emax [7]: 184%

CN(C)CCO/N=C\CC[C@H]1CC[C@]2(O)[C@@H]3CC[C@@H]4C[C@@H](O)CC[C@]4(C)[C@H]3CC[C@]12C.O=C(O)C(=O)O
Emax (Cavia porcellus [8]): 132% | ED80 (Cavia porcellus [9]): 0.814 µM/kg | EC50 (Cavia porcellus [3]): 650 nM | LD (Cavia porcellus [10]): 7.83 µM/kg | IC50 [11]: 100 nM | Emax (Cavia porcellus [12]): 3.65 µM/kg | Emax [7]: 150%

CC(/C=N/OCCN)=C\[C@H]1CC[C@]2(O)[C@@H]3CC[C@@H]4C[C@@H](O)CC[C@]4(C)[C@H]3CC[C@]12C.O=C(O)/C=C/C(=O)O
Emax (Cavia porcellus [13]): 0.201 µM/kg | Emax (Cavia porcellus [14]): 152% | ED80 (Cavia porcellus [15]): 0.128 µM/kg | EC50 (Cavia porcellus [3]): 70 nM | LD (Cavia porcellus [16]): 0.292 µM/kg | IC50 [11]: 30 nM | Emax [7]: 115%

C[C@]12CC[C@H](O)C[C@H]1CC[C@@H]1[C@@H]2CC[C@]2(C)[C@@H](/C=N/OCCCCN)CC[C@]12O.O=C(O)C(=O)O
LD (Cavia porcellus [17]): 14.8 µM/kg | ED80 (Cavia porcellus [18]): 1.41 µM/kg | Emax (Cavia porcellus [19]): 148% | Emax (Cavia porcellus [20]): 5.03 µM/kg | EC50 (Cavia porcellus [3]): 2900 nM | IC50 [11]: 500 nM | Emax [7]: 92%

CC(/C=N/OCCCN)=C\[C@H]1CC[C@]2(O)[C@@H]3CC[C@@H]4C[C@@H](O)CC[C@]4(C)[C@H]3CC[C@]12C.O=C(O)C(=O)O
Emax (Cavia porcellus [21]): 99% | ED80 (Cavia porcellus [22]): 0.447 µM/kg | Emax (Cavia porcellus [23]): 0.884 µM/kg | LD (Cavia porcellus [24]): 1.67 µM/kg | EC50 (Cavia porcellus [3]): 170 nM | IC50 [11]: 200 nM | Emax [7]: 90%

C[C@]12CC[C@H](O)C[C@H]1CC[C@@H]1[C@@H]2CC[C@]2(C)[C@@H](/C=N/OCCCN)CC[C@]12O.O=C(O)C(=O)O
LD (Cavia porcellus [25]): 0.663 µM/kg | Emax (Cavia porcellus [26]): 0.435 µM/kg | EC50 (Cavia porcellus [3]): 180 nM | IC50 [11]: 20 nM | Emax [7]: 126% | ED80 (Cavia porcellus [27]): 0.24 µM/kg | Emax (Cavia porcellus [28]): 163%

CN(C)CCO/N=C/C=C/[C@H]1CC[C@]2(O)[C@@H]3CC[C@@H]4C[C@@H](O)CC[C@]4(C)[C@H]3CC[C@]12C.O=C(O)C(=O)O
LD (Cavia porcellus [29]): 0.385 µM/kg | ED80 (Cavia porcellus [30]): 0.185 µM/kg | Emax (Cavia porcellus [31]): 110% | EC50 (Cavia porcellus [3]): 57 nM | IC50 [11]: 30 nM | Concentration giving maximal inotropic effect [6]: 0.3 µM | Emax [7]: 191% | Emax (Cavia porcellus [32]): 0.275 µM/kg
